# Source: PubChem (The Scripps Research Institute Molecular Screening Center)
# Only some compounds are listed: those with a hit (about 3.9% of all), similar ones and a draw of the others.
# TAAR1 ag – agonists of human TAAR1; CHO RD-HGA16 TAAR1, Fluo-8 calcium fluorescence; vehicle wells 0%, saturating PEA agonist 100%; activation, % at 3 µM; 0.99% of 360,000 active; AID 624467;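 active = activation above the mean activation of all test compounds in the run plus 3 SD, cut at about 38% in these data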
#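 System: CHO-derived RD-HGA16 cells with stable Gα16 and human TAAR1. Times: 17-24 h plating, Fluo-8 75 min 37 °C, 30 min RT. Measured by: calcium-sensitive Fluo-8 signal, excitation 470-495, emission 515-575 nm. Read-out basis: % activation relative to PEA EC100 response. Control set: DMSO and PEA EC100. Repeats: no replicates (n 1).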
# TAAR1 antag – human TAAR1 antagonism; Q96RJ0; CHO RD-HGA16 TAAR1, Fluo-8 calcium fluorescence, antagonist; inhibition, % at 3 µM; 1.5% of 360,000 active;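 active = inhibition above a per-plate cutoff, the mean inhibition of test compounds on that plate plus 3 SD, cut at about 49% in these data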;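 also: 0% = DMSO plus EC80 beta-PEA response and 100% = DMSO alone without agonist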
#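 Material: RD-HGA16 CHO cells with stable hTAAR1 and Gα16; Dosing: single nominal final test compound concentration of 3 µM; Schedule: seeding 17-24 h prior, 75-min 37 °C, 30-min RT dye loading; Detection: kinetic Fluo-8 calcium fluorescence measurement; Measure: % inhibition from peak post-agonist over basal fluorescence ratio; Benchmarks: vehicle and agonist controls.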
# M1 antag – blocks human M1 muscarinic receptor | P11229 | CHO-K1 hM1, Fluo-8 calcium fluorescence, ACh EC80 antagonist | inhibition, % at 3 µM | 1.3% of 360,000 active;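 active = percent inhibition above its own plate's cutoff, namely the mean of that plate's compound wells plus 3 SD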;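 also: peak over basal fluorescence ratio during 140 s after agonist addition; 0% = ACh EC80 plus DMSO and 100% = DMSO alone without agonist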
# HTR2A ag – activates the mouse 5-HT2A serotonin receptor. P35363. 0.66% of 360,000 active. CHO-K1 mHTR2A beta-arrestin complementation, luminescence; percent of 30 µM serotonin response. activation, % at 7.6 µM;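 active = activation above a run cutoff, the mean activation of all tested compounds plus 3 SD, cut at about 14% in these data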;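 also: 0% = plate median of compound wells and 100% = 30 µM serotonin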
# Target sequence (P35363 whole entry, looked up): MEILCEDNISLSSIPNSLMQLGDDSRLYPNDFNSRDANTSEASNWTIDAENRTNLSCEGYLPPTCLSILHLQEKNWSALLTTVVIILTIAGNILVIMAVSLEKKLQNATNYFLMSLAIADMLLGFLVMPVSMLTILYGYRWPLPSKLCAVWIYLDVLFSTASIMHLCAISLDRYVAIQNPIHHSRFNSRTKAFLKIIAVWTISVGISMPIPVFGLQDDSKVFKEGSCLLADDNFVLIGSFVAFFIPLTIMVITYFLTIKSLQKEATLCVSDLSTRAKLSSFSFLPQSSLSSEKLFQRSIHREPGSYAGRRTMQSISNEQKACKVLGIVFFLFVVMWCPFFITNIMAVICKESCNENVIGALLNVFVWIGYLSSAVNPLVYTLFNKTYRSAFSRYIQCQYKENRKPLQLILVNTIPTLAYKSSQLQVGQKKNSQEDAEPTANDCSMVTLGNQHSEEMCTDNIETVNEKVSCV
# M1 PAM – human CHRM1 positive allosteric modulation; CHO-K1 hM1, Fluo-8 calcium fluorescence, ACh EC20; 0% = ACh EC20, 100% = maximal ACh; activation, % at 3 µM; AID 588819; 0.088% of 360,000 active; in the data active = activation above about 19%, passing the limit was not always enough
# CHRM1 agonist – activates human CHRM1 receptor; P11229; CHO-K1 hM1, Fluo-8 calcium fluorescence, agonist mode; 0% DMSO, 100% acetylcholine EC100; activation, % at 3 µM; 0.33% of 360,000 active; AID 588814;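 active = activation above the run's mean compound activation plus 3 SD, cut at about 16% in these data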;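 also: peak over basal fluorescence ratio within a 140 s kinetic read after compound addition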
# TAAR1 ag conf – confirmation of human TAAR1 agonists; 82% of 2,400 active; activation, % at 3 µM; CHO RD-HGA16 TAAR1, Fluo-8 calcium fluorescence; scaled: DMSO 0%, maximal phenethylamine 100%; AID 651783; shares compounds with TAAR1 ag;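 active = activation above a cutoff set at the run's mean compound activation plus 3 SD, cut at about 39% in these data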
# Ga16 ag counter – counter-screen for TAAR1 agonists: nonselective agonists in parental cells; shares compounds with TAAR1 ag; CHO-Ga16 parental, Fluo-8 calcium fluorescence; normalized to maximal ATP response, DMSO zero; activation, % at 3 µM; 50% of 2,400 active;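 active = activation above the run cutoff, the mean activation over all tested wells plus 3 SD, cut at about 12% in these data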;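 also: 0% = DMSO wells and 100% = maximal ATP response on the peak over basal ratio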
# TAAR1 desensitize – TAAR1 response desensitization, agonist counter-screen. shares compounds with TAAR1 ag. CHO RD-HGA16 hTAAR1, Fluo-8 calcium, beta-PEA response inhibition. inhibition, % at 3 µM. 46% of 2,400 active;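 active = inhibition above the run cutoff, the mean inhibition of all test compounds plus 3 SD, cut at about 49% in these data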;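 also: beta-PEA stimulus applied at its EC80; loss of beta-PEA calcium signal after compound pretreatment read as receptor desensitization; 0% = DMSO with beta-PEA at EC80 and 100% = DMSO alone without agonist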
# Ga16 nonsel ant – counter-screen for TAAR1 agonists: nonselective Ga16 antagonists; shares compounds with TAAR1 ag; CHO-Ga16 ATP-induced calcium, Fluo-8 fluorescence; inhibition, % at 3 µM; 39% of 2,400 active; AID 651952;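 active = inhibition above the plate's mean compound inhibition plus 3 SD, computed per plate, cut at about 22% in these data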;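 also: 0% = EC80 ATP with DMSO and 100% = DMSO wells without ATP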
# * = called active by the depositor; . = no result shown; + = active, no number.
SMILES,TAAR1 ag,TAAR1 antag,M1 antag,HTR2A ag,M1 PAM,CHRM1 agonist,TAAR1 ag conf,Ga16 ag counter,TAAR1 desensitize,Ga16 nonsel ant
CC1CN(C(NC(=O)C(C)(C)C)C(Cl)(Cl)Cl)CC(C)O1 (configuration not stated),65.0*,18.8,-19.3,-2.7,1.0,-1.9,85.0*,3.0,30.5,-1.6
Nn1c(SCC(=O)Nc2ccc(N3CCOCC3)cc2)nnc1-c1cccc(F)c1,2.8,-21.0,-2.2,4.2,0.8,-2.4,.,.,.,.
CC(C)NS(=O)(=O)c1ccc(CCC(=O)Nc2cc(Cl)ccc2Oc2ccccc2)cc1,.,.,2.4,-10.3,-9.6,-1.6,.,.,.,.
CC(C)C[C@H](NC(=O)c1[nH]cnc1C(=O)N[C@H](C)c1ccccc1)C(=O)OC(C)(C)C,-1.1,11.6,7.9,0.6,-4.0,-5.1,.,.,.,.
CN(/N=C/c1ccc(-c2ccc([N+](=O)[O-])cc2)o1)c1ccccc1,66.1*,67.8*,4.0,2.8,1.7,15.5,44.2*,71.1*,63.5*,73.7*
COC(=O)CCC(NS(=O)(=O)OCC(Cl)(Cl)Cl)c1ccccc1 (configuration not stated),19.0,3.0,1.6,5.5,-1.9,-4.6,.,.,.,.
COc1ccc(OC)c(C2=NOC(C(=O)N3CCN(c4ccccc4)CC3)C2)c1 (configuration not stated),0.5,-12.9,-10.8,-1.8,0.4,-4.0,.,.,.,.
COC(=O)c1[nH]c2ccccc2c1NC(=O)CN1CCCCCC1,4.9,17.6,7.2,0.7,-1.0,-3.2,.,.,.,.
COC(=O)c1ccc2[nH]ccc2c1,0.9,-2.2,3.6,0.5,1.5,-6.1,.,.,.,.
O=C(NC(c1ccccc1)c1ccsc1)C1CCN(Cc2ccccc2)CC1 (configuration not stated),9.6,13.4,-8.0,7.6,-0.4,-6.0,.,.,.,.
FC(F)(F)c1ccc(N2CCN(Cc3ccc4c(c3)OCO4)CC2)nc1,1.5,-28.2,18.7,1.6,-11.9,-9.1,.,.,.,.
Brc1cccc(CN2CCCCCC2)c1,1.3,-24.2,-7.4,-1.7,-0.8,-7.0,.,.,.,.
CC1CN(C(NC(=O)c2ccccc2)C(Cl)(Cl)Cl)CC(C)O1 (configuration not stated),46.1*,-9.1,6.4,1.1,-6.1,-8.8,69.7*,3.4,6.6,4.0
O=C(OCCN1C(=O)c2cccc3c(N4CCOCC4)ccc(c23)C1=O)c1ccccc1Cl,128.4*,105.0*,43.7*,-1.6,-24.2,15.2,92.6*,94.5*,94.6*,85.6*
CCOC(=O)c1cncc(C#CCOC(=O)Nc2ccc(OC(F)(F)F)cc2)c1,50.6*,72.8*,18.7,2.3,-6.2,0.9,49.2*,32.0*,81.2*,61.9*
COc1ccc(CCn2c(C)cc(C(=O)CCl)c2C)cc1OC,2.2,8.4,-1.1,-1.6,2.7,-4.2,.,.,.,.
O=C(NCCc1cccs1)c1ccc(Cl)cc1,78.6*,46.8,-12.4,9.9,4.7,-2.6,84.1*,2.3,76.1*,6.5
Cc1cc(N/N=C/c2ccccc2O)c2ccccc2n1,.,.,-14.1,-6.6,7.2,-6.6,.,3.0,.,12.9
COc1cc(C(=O)O[C@H]2C/C(C)=C/CC[C@@]3(C)O[C@@H]3[C@H](O)[C@@H]2C(C)C)cc(OC)c1OC,7.3,44.5,-6.3,3.9,2.8,-0.2,.,.,.,.
c1ccc(NC2=NCCN2CC2CCC2)cc1,3.2,-12.6,-6.6,1.6,15.2,-10.7,.,.,.,.
CCCCCCOc1ccc(/C(C)=N/NC2=NCCN2)cc1,62.8*,20.7,-18.2,-3.0,11.3,-1.0,48.2*,22.8*,36.7,24.2*
CC(C)c1c(C(=O)N/N=C/c2cccs2)nnn1-c1nonc1N,90.5*,16.9,9.2,2.0,-5.8,33.6*,108.1*,72.2*,24.2,12.0
O=S1(=O)N[C@H](Cc2ccccc2)COc2cc(N3CCCCC3)ccc21,-1.7,-20.1,.,.,.,.,.,.,.,.
O=C(NCCc1ccccc1)c1[nH]c(C(F)(F)F)nc1-c1ccccc1,69.5*,47.3,-11.4,0.0,-6.2,2.9,79.9*,10.1,58.2*,10.8
O=C(NCCc1ccccc1)C(NS(=O)(=O)c1cccc2nsnc12)c1ccccc1 (configuration not stated),41.0*,11.4,-6.2,-2.4,5.2,-9.9,76.1*,-0.8,40.8,11.5
SMILES,TAAR1 ag,TAAR1 antag,M1 antag,HTR2A ag,M1 PAM,CHRM1 agonist,TAAR1 ag conf,Ga16 ag counter,TAAR1 desensitize,Ga16 nonsel ant
CCOc1ccc(-c2c(C(=O)N/N=C/c3ccoc3)nnn2-c2nonc2N)cc1,91.7*,-20.2,5.9,-3.2,4.0,2.3,66.1*,28.9*,6.2,9.7
N/C(=N\N=C/c1ccc(F)cc1)N/N=C\c1ccc(F)cc1,70.1*,62.6*,15.0,-2.6,-6.6,-4.8,80.6*,4.1,76.8*,2.0
CC(C)(C)c1ccc(S(=O)(=O)NC(=O)C2(C)CCN2C(=O)c2cccc3ccccc23)cc1 (configuration not stated),45.6*,-15.4,-2.0,9.7,1.9,1.1,66.5*,14.1*,12.2,3.9
CC(/C=N/NC(=O)c1cccnc1)=C\c1ccccc1,7.7,10.6,-5.5,-0.1,9.0,-4.0,.,.,.,.
CS(=O)(=O)c1cccc(NC(=O)c2ccc(Cl)c(Cl)c2)c1,87.5*,25.5,5.0,-2.2,-1.5,8.4,60.1*,42.7*,47.7,28.3*
COc1ccc(C(C)=O)cc1Cn1c(=O)cc(C)[nH]c1=O,-1.7,4.8,-8.7,1.8,7.8,-5.3,.,.,.,.
CN(C)/C=C1\C=C2C(=O)c3ccccc3N2C1=O,413.1*,87.0*,34.0,-2.6,-17.2,140.8*,+,+,104.4*,93.7*
CCOc1ccc(C(=O)NCC(c2ccco2)N2CCc3ccccc3C2)cc1 (configuration not stated),6.7,-65.4,-7.8,-1.4,1.7,-6.0,.,.,.,.
